Measured values published in ChEMBL document CHEMBL4477178, “Biflorin, Isolated from the Flower Buds of Syzygium aromaticum L., Suppresses LPS-Induced Inflammatory Mediators via STAT1 Inactivation in Macrophages and Protects Mice from Endotoxin Shock” (J Nat Prod, 2016).

Experiments:
[1] = test system: RAW264.7; assay: Antiinflammatory activity in mouse RAW264.7 cells assessed as inhibition of LPS-induced nitric oxide production preincubated for 1 hr followed by LPS challenge for 24 hrs by Griess assay; type: functional, cell-based
Method in brief: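 RAW 264.7 cells plated at 2 × 10^5 cells/mL and incubated overnight. Compound given at 15, 30 or 60 μM for 1 h, then LPS 10 ng/mL for 24 h. Nitrite in the medium measured by Griess reagent (10 min, room temperature, A540) against a NaNO2 standard. L-NIL 20 μM as positive control; IC50 derived; three independent experiments.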

[2] = test system: RAW264.7; assay: Antiinflammatory activity in mouse RAW264.7 cells assessed as inhibition of LPS-induced PGE2 production preincubated for 1 hr followed by LPS challenge for 24 hrs by ELISA method; type: functional, cell-based
Method in brief: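 RAW 264.7 cells in DMEM with 10% FBS, plated at 2 × 10^5 cells/mL and incubated overnight. Pretreated with compound (15, 30 or 60 μM) for 1 h, then LPS 10 ng/mL for 24 h. PGE2 measured by competitive colorimetric ELISA, TNF-α and IL-6 by ELISA, in diluted medium. NS-398 3 μM as positive control for PGE2. Mean ± SD, three independent experiments; IC50 given for PGE2.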

[3] = test system: Rattus norvegicus; assay: Antiinflammatory activity in Sprague-Dawley rat assessed as inhibition of croton oil-induced ear edema at 100 mg/kg, po administered 1 hr before croton oil challenge measured after 3 hrs post challenge; type: functional
Method in brief: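 Croton-oil ear edema in male SD rats: ibuprofen 100 mg/kg p.o. given as reference. Croton oil (5% in 100 μL acetone) applied to the right ear, acetone to the left. Thickness of 6 mm ear punches measured 3 h after application; seven rats per group.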

[4] = test system: Rattus norvegicus; assay: Antiinflammatory activity in Sprague-Dawley rat assessed as reduction in carrageenan induced paw edema at 100 mg/kg, po administered 1 hr before carrageenan challenge measured at 3 hrs post challenge; type: functional
Method in brief: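 Carrageenan paw edema in SD rats: ibuprofen 100 mg/kg p.o. as reference. Carrageenan (1% in saline, 0.1 mL) injected into the right hind paw. Volume measured by plethysmometer at 1, 3 and 5 h; seven rats per group.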

SMILES | IC50 [1] | IC50 [2] | inhibition in vivo at 100 mg/kg [3] | inhibition in vivo at 100 mg/kg [4]
Cc1cc(=O)c2c(O)cc(O)c([C@@H]3O[C@H](CO)[C@@H](O)[C@H](O)[C@H]3O)c2o1 | > 60 µM | 46 µM | – | –
CC(C)Cc1ccc(C(C)C(=O)O)cc1 (centres undefined) [IBUPROFEN] | – | – | 78.2% | 68%
